INS-1E rescue – rescue of cytokine-induced death in INS-1E beta cells; INS-1E cytokine-induced death, ATP luminescence, 48 h; normalised: neutral wells 0, positive control 100; protection from cytokine-induced ATP loss, % at 10 µM; 20,000 compounds, 0.1% hits; AID 488910;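 active = mean replicate protection from cytokine-induced ATP loss at least 50% and at least 75% of replicates each reaching 50%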
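Test system: INS-1E rat cells | Quantity: 8000 cells per well | Medium: Phenol-red-free RPMI with 5% fetal bovine serum | Reagent: Cytokine cocktail of IFN-γ, TNF-α and IL-1β | Doses: One compound concentration, pin transfer | Timing: 48 h co-treatment, 10 min post-lysis read | Technique: Luminescent ATP assay (CellTiter-Glo)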
A1 apoptosis 2 – A1 inhibition read as caspase activation | MEF A1-2A-BIM cells, caspase-Glo luminescence, 3 h; percent of clofoctol response, DMSO zero | caspase activation, % (test concentration not listed) | 24,000 tested, under 10 active | AID 2465; in the data active = caspase activation above about 5.9%
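System: mouse embryonic fibroblasts co-expressing A1 and BIM (A1-2A-BIM), primed for A1 dependence; amount: 2500 cells/well; doses: 50 nL pinned compound; schedule: cells settled overnight, compound exposure 3 h at 37 °C, 5% CO2; detection: Caspase-Glo 3/7 luminescence, 1 h at room temperature; read-out: Caspase-3/7 activation, seen as rise in luminescence signal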
T cruzi intra – blocks T. cruzi growth inside host cells; intracellular Trypanosoma cruzi in host cells, plate reader; activity score (inhibition), % at 5.01 µM; 22,000 compounds, 4.9% hits; AID 651903; in the data active = activity score above about 55%;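 also: parasites and compound incubated about four days before reading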
Of the large screens only hits and unclear results are named; the others gave an inactive call. Shown is part of a subset that was picked to be rich in hits.

O=C(NO)c1ccc(C(=O)N/N=C/c2ccncc2Br)cc1	none
O=C(NO)c1cccc(C(=O)N/N=C/c2cccc(Oc3ccccc3)c2)c1	none
C[C@@H]1CN([C@H](C)CO)C(=O)c2cc(N(C)C)ccc2O[C@@H]1CN(C)Cc1ccc(Cl)c(Cl)c1	none
C[C@@H]1CN([C@H](C)CO)C(=O)c2cccc(NC(=O)c3ccc(-c4nccs4)cc3)c2O[C@H]1CN(C)Cc1ccc(Cl)c(Cl)c1	none
C[C@H](CO)N1C[C@H](C)[C@H](CN(C)Cc2ccc(Oc3ccccc3)cc2)Oc2c(NC(=O)Nc3ccc4c(c3)OCO4)cccc2C1=O	T cruzi intra 78
C[C@@H]1CN([C@@H](C)CO)C(=O)c2cccc(NC(=O)Nc3ccc(C(F)(F)F)cc3)c2O[C@H]1CN(C)CC1CC1	none
O=C(CCCCCC(=O)Nc1ccccc1O)N/N=C/c1cccs1	none (no result: INS-1E rescue, T cruzi intra)
C[C@@H]1CN([C@@H](C)CO)C(=O)c2cccc(NC(=O)c3ccncc3)c2O[C@H]1CN(C)Cc1ccc(Oc2ccccc2)cc1	T cruzi intra 80
C[C@@H]1CN([C@H](C)CO)C(=O)c2cccc(NC(=O)c3nc4ccccc4s3)c2O[C@@H]1CN(C)S(=O)(=O)c1ccccc1	none (no result: A1 apoptosis 2)
C[C@@H]1CN([C@H](C)CO)C(=O)c2cccc(NC(=O)C3CCCCC3)c2O[C@@H]1CN(C)Cc1ccc(C(=O)Nc2ccccc2N)cc1	none (no result: INS-1E rescue, T cruzi intra)
O=C(N/N=C/c1c(O)ccc2ccccc12)c1ccccn1	none (no result: INS-1E rescue, T cruzi intra)
C[C@H]1CN([C@@H](C)CO)C(=O)Cc2cc(NC(=O)Nc3ccc(C(F)(F)F)cc3)ccc2O[C@H]1CN(C)Cc1ccc(-c2ccccc2)cc1	none (no result: A1 apoptosis 2)
C[C@@H]1CCCCO[C@H](CN(C)CC2CCCCC2)[C@H](C)CN([C@H](C)CO)C(=O)c2cc(NC(=O)Nc3ccc(C(F)(F)F)cc3)ccc2O1	none (no result: INS-1E rescue, T cruzi intra)
C[C@@H]1CN([C@H](C)CO)C(=O)c2cc(NC(=O)Nc3ccc4c(c3)OCO4)ccc2O[C@@H]1CN(C)Cc1ccc(-c2ccccc2)cc1	T cruzi intra 87.5
C[C@@H]1CCCCO[C@@H](CN(C)Cc2ccc(Cl)c(Cl)c2)[C@@H](C)CN([C@@H](C)CO)C(=O)c2cc(NC(=O)Nc3cccc4ccccc34)ccc2O1	none (no result: INS-1E rescue, T cruzi intra)
C[C@H](CO)N1C[C@H](C)[C@H](CN(C)Cc2ccc(C(F)(F)F)cc2)Oc2c(NC(=O)c3ccncc3)cccc2C1=O	T cruzi intra 64.5
Cc1ccc(S(=O)(=O)Nc2ccc3c(c2)C(=O)N([C@@H](C)CO)C[C@H](C)[C@@H](CN(C)Cc2ccc(-c4ccccc4)cc2)O3)cc1	T cruzi intra 78
C[C@H](CO)N1C[C@H](C)[C@@H](CN(C)Cc2ccc(C(F)(F)F)cc2)Oc2c(NC(=O)c3nc4ccccc4s3)cccc2C1=O	T cruzi intra 61.5 (no result: A1 apoptosis 2)
C[C@H]1CN([C@@H](C)CO)C(=O)c2cccc(NC(=O)c3nc4ccccc4s3)c2O[C@@H]1CN(C)Cc1ccccc1	none (no result: A1 apoptosis 2)
C[C@H](CO)N1C[C@H](C)[C@@H](CN(C)C(=O)Nc2ccccc2)Oc2c(NC(=O)Nc3cccc4ccccc34)cccc2C1=O	T cruzi intra 67.6 (no result: A1 apoptosis 2)
CC(C)=CCC[C@@H](C)C/C=N/NC(=O)CCCCCCC(=O)Nc1ccccc1O	none
C[C@@H]1CCCCO[C@H](CN(C)Cc2ccc(Cl)c(Cl)c2)[C@@H](C)CN([C@@H](C)CO)C(=O)c2cc(NC(=O)NC3CCCCC3)ccc2O1	none (no result: INS-1E rescue, T cruzi intra)
O=C(CCCCC(=O)N/N=C/c1ccc(Br)s1)NO	none (no result: INS-1E rescue, T cruzi intra)
C[C@@H]1CN([C@@H](C)CO)C(=O)c2cccc(NC(=O)CCCCCC(=O)Nc3ccccc3N)c2O[C@@H]1CN(C)Cc1ccc(Cl)c(Cl)c1	none (no result: A1 apoptosis 2)
Cc1noc(C)c1NC(=O)Nc1ccc2c(c1)C(=O)N([C@H](C)CO)C[C@H](C)[C@@H](CN(C)C(=O)CCCN(C)C)OCCCC[C@@H](C)O2	none
C=CC(CO)NS(=O)(=O)c1ccc(Br)cc1 (centres undefined)	none (no result: INS-1E rescue, T cruzi intra)
COC(=O)CCCCCCC(=O)NN=C1CCCCCC1	none
C[C@@H]1CN([C@@H](C)CO)C(=O)c2cccc(NC(=O)CCCCCC(=O)Nc3ccccc3N)c2O[C@H]1CN(C)Cc1ccccc1	T cruzi intra 72
C[C@H]1CN([C@@H](C)CO)C(=O)c2cccc(NC(=O)c3ccncc3)c2O[C@@H]1CN(C)Cc1ccc(Cl)c(Cl)c1	T cruzi intra 77
Cc1ccc(S(=O)(=O)N(C)C[C@@H]2Oc3ccc(NC(=O)Nc4ccc(C(F)(F)F)cc4)cc3C(=O)N([C@H](C)CO)C[C@@H]2C)cc1	none

Screening results from PubChem.
